Structures can show the parent of a compound that is named as a salt. The source made the active and inactive calls. The calls are words filed in the database; no cut-off is given here.
Legend:
Format in all cases: functional, cell-based
[1] = test system: KB; experiment: Cytotoxicity against human KB cells up to 100 uM after 48 hrs by MTT assay
Procedure, shortened: (§1)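 Cell lines obtained from a provincial disease-control centre. Compounds (HPLC-DAD purity over 95%) dissolved in DMSO and tested against the cells. Viability read by MTT colorimetric assay and expressed as IC50. Doxorubicin HCl served as positive control and compound-free medium as negative control. Each test was run three times.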

[2] = Cytotoxicity against human GHOST-R5X4 cells after 48 hrs by MTT assay; settings: GHOST-R5X4, 48 h; procedure, shortened: as §1
[3] = test system: A-375; experiment: Cytotoxicity against human A375 cells after 48 hrs by MTT assay; settings: A-375, 48 h; procedure, shortened: as §1
[4] = test system: BGC-823; experiment: Cytotoxicity against human BGC823 cells after 48 hrs by MTT assay; settings: BGC-823, 48 h; procedure, shortened: as §1
[5] = test system: HepG2; experiment: Cytotoxicity against human HepG2 cells after 48 hrs by MTT assay; settings: HepG2, 48 h; procedure, shortened: as §1
[6] = test system: A-375; experiment: Cytotoxicity against human A375 cells up to 100 uM after 48 hrs by MTT assay; procedure, shortened: as §1
[7] = test system: HepG2; experiment: Cytotoxicity against human HepG2 cells up to 100 uM after 48 hrs by MTT assay; procedure, shortened: as §1
[8] = test system: KB; experiment: Cytotoxicity against human KB cells after 48 hrs by MTT assay; procedure, shortened: as §1
[9] = test system: BGC-823; experiment: Cytotoxicity against human BGC823 cells up to 100 uM after 48 hrs by MTT assay; procedure, shortened: as §1
[10] = test system: GHOST-R5X4; experiment: Cytotoxicity against human GHOST-R5X4 cells up to 100 uM after 48 hrs by MTT assay; procedure, shortened: as §1

## C[C@H]1O[C@H](O[C@]23C(=O)C[C@](C)(O)C[C@@]2(O)C=CC2=C3C(=O)c3cccc(O)c3C2=O)CC[C@H]1O [SAKYOMICIN C]
[1]
  Activity: inactive
[2]
  IC50: 14 µM
[3]
  IC50: 17.5 µM
[4]
  IC50: 11 µM
[5]
  IC50: 17.4 µM

## C[C@]1(O)CC(=O)c2c(ccc3c2C(=O)c2cccc(O)c2C3=O)C1 [TETRANGOMYCIN]
[6]
  Activity: inactive
[7]
  Activity: inactive
[2]
  IC50: 17.7 µM
[8]
  IC50: 23.7 µM
[4]
  IC50: 36.1 µM

## COc1cccc2c1C(=O)c1ccc3cc(C)cc(O)c3c1C2=O
[1]
  Activity: inactive
[6]
  Activity: inactive
[7]
  Activity: inactive
[9]
  Activity: inactive
[2]
  IC50: 89 µM

## COC(=O)C(O)C(C)(O)Cc1ccc2c(c1O)C(=O)c1cccc(O)c1C2=O (centres undefined)
[1]
  Activity: inactive
[6]
  Activity: inactive

## Cc1cc(O[C@@H]2O[C@@H](C)[C@H](O)[C@@H](O)[C@H]2O)c2c3c(c(O)cc2c1)C(=O)c1c(O)cccc1C3=O
[1]
  Activity: inactive
[6]
  Activity: inactive

## COc1cccc2c1C(=O)c1c(O)c3c(c(O)c1C2=O)C[C@@](O)(C(=O)CO)C[C@@H]3O[C@H]1C[C@H](N)[C@H](O)[C@H](C)O1 [DOXORUBICIN HYDROCHLORIDE]
[2]
  IC50: 5.73 µM
[8]
  IC50: 0.01 µM
[3]
  IC50: 0.73 µM
[4]
  IC50: 0.01 µM
[5]
  IC50: 1.11 µM

## C[C@@]1(O)Cc2ccc3c(c2C(=O)[C@@H]1O)C(=O)c1cccc(O)c1C3=O
[1]
  Activity: inactive
[6]
  Activity: inactive
[7]
  Activity: inactive
[9]
  Activity: inactive
[2]
  IC50: 37.6 µM

## C[C@H]1O[C@H](O[C@]23C(=O)[C@@H](O)[C@](C)(O)C[C@@]2(O)C=CC2=C3C(=O)c3cccc(O)c3C2=O)CC[C@H]1O [SAKYOMICIN A]
[10]
  Activity: inactive
[1]
  Activity: inactive
[6]
  Activity: inactive
[4]
  IC50: 15.1 µM
[5]
  IC50: 34.9 µM

Reference: ChEMBL document CHEMBL2203202, “Angucyclines from an insect-derived actinobacterium Amycolatopsis sp. HCa1 and their cytotoxic activity” (Bioorg Med Chem Lett, 2012)
